From PubChem BioAssay
Most compounds without a hit are left out; they make up all but 2.3% or so of the library.
Env fusion inh: inhibitors of HIV Env-mediated cell fusion; HeLa-JRFL Env/CEM21 cell fusion, luciferase; inhibition, % at 12.3 µM; 360,000 compounds, 1.1% hits; AID 651610;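 active means mean replicate inhibition score of at least 50 and every replicate individually at or above 50; inconclusive means only one of the two criteria met; inactive means mean below 50 and not all replicates reaching 50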;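 further: 0% = plate neutral controls and 100% = maraviroc near 300 nM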
PAX8 inh HTS: inhibitors of PAX8 transcriptional activity in RMG-I cells; inhibition, % at 12.6 µM; AID 652154; RMG-I TPO-luciferase reporter, SteadyGlo, 24 h; 360,000 compounds, 1.2% hits;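 active means mean replicate inhibition at least 60% with every replicate also reaching 60%; inconclusive means only one of the two criteria is met; inactive means mean below 60% and not all replicates reaching 60%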;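 further: luciferase light reporting Pax8 driven TPO promoter activity; plate controls were median of neutral control wells for no effect and mitoxantrone controls for full effect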
Arr AP2 block: blocks beta-arrestin peptide binding to AP2 adaptin | FITC-arrestin peptide / GST-AP2 beads, flow cytometry; AP2 beta2 appendage carries R879A mutation | inhibition, % at 10 µM | 340,000 compounds, 0.31% hits | AID 504490;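 active means inhibition above a set limit, near 3 SD of compounds lacking own fluorescence, cut at about 54% in these data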;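 further: plate controls were DMSO wells for no effect and 5 µM unlabelled arrestin peptide for full effect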
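System: GST-AP2 R879A bound to glutathione beads, E. coli-expressed. Also added: 50 nM FITC-arrestin peptide. Schedule: compound with beads 12 min RT, then probe 1 h RT. Signal: bead flow cytometry, FITC channel. Read-out basis: percent response.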
Rtt109 Vps75: C. albicans Rtt109 histone acetyltransferase inhibition | Q5AAJ8 | purified Rtt109/Vps75, ThioGlo CoA-SH fluorescence, 4 h | inhibition, % at 34.9 µM | 330,000 compounds, 0.16% hits;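 active means inhibition of at least 50% in every replicate; inconclusive means best replicate reaches 50% inhibition but some replicates fall short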
Target sequence (Q5AAJ8 whole entry, looked up): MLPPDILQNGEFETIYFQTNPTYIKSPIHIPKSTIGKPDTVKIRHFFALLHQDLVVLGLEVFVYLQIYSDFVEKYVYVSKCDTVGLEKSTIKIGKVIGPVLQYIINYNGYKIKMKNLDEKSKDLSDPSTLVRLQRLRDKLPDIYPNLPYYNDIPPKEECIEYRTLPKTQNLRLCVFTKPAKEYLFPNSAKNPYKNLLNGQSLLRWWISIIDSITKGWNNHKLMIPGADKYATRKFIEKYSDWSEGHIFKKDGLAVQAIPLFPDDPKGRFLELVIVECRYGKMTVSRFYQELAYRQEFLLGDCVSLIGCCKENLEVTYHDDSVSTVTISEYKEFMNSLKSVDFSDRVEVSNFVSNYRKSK
PfHsp90 yeast 2: inhibits growth of yeast expressing Plasmodium falciparum Hsp90 | S. cerevisiae expressing PfHsp90, BacTiter-Glo ATP, 48 h; yeast lacking PDR1 and PDR3 efflux regulators | inhibition, % at 9.4 µM | 310,000 compounds, 0.32% hits | AID 504621;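 active means every replicate shows inhibition above about 80%, whatever the replicate mean, limit read from the data; inconclusive means mean inhibition reaches the set limit but some replicate falls short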;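 further: 0% = DMSO neutral controls and 100% = 20 µM radicicol positive controls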
Glyco luc inh: N-linked glycosylation inhibition | D54 ERlucT glycosylation luciferase reporter, 24 h; percent of 100 nM tunicamycin response | reporter increase, % at 12.5 µM | 360,000 compounds, 0.23% hits | AID 588692;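 active means mean luciferase reporter signal, scaled so untreated is 0 and the glycosylation-blocking control 100, at or above a set limit in every replicate; inconclusive means mean reaches the limit but not every replicate does; inactive means mean below the limit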;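 further: luciferase carries N-glycosylation sites so blocking glycosylation raises the light; 0% = median of neutral control wells and 100% = median of 100 nM tunicamycin wells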
* hit, by the source's call; ? = inconclusive; . = no result shown; ! = a repeat was not active; [ ] = dose if it differs, or a comment.

SMILES	Env fusion inh	PAX8 inh HTS	Arr AP2 block	Rtt109 Vps75	PfHsp90 yeast 2	Glyco luc inh
CN1C(=O)/C(=C/C=C/c2ccco2)C(=O)NC1=S	-38	8	11	.	-3	0
Cc1ccccc1[N+](=O)[O-]	.	.	9	1	8	0
Nc1ncnc2c1ncn2[C@@H]1O[C@H](COP(=O)(O)CP(=O)(O)O)[C@@H](O)[C@H]1O	7	-17	1	1	5	-1
CCCCCn1c(=O)c(C(=O)Nc2ccccc2S(N)(=O)=O)c(O)c2ccccc21	48	83*	14	.	-19	-7
CC(O)C1C=CC=CC(=O)OC2CC3OC4C5OC5(C)C(O)CC4(COC(=O)C(O)C(C)CCO1)C2(C)C31CO1 (stereo not given)	70*	113*	11	5	-4	-18
Cc1ccc(-c2cc(-c3ccccc3)cc(-c3ccccc3)[n+]2-c2ccc(C(=O)O)cc2)cc1	8	12	-5	-7	26	1
CC1=CC2OC3CC4OC(=O)C=CC=CC(=O)OCCC(C)C(O)C(=O)OCC2(CC1)C4(C)C31CO1 (stereo not given)	?	102*	-15	1	105*	-19
C=C1[C@@H](C)[C@H]2[C@H](Cc3ccccc3)NC(=O)[C@]23OC(=O)/C=C/[C@H](O)CCC[C@@H](C)C/C=C/[C@H]3[C@@H]1O	69*	74*	-4	1	-23	-8
O=C(Cc1ccccn1)N1CCCCN2[C@H](CO)[C@@H](c3ccc(C#Cc4ccccc4)cc3)[C@@H]2C1	.	34	.	.	.	.
O=C1CNC[C@@H]2[C@@H](c3ccc(Br)cc3)[C@@H](CO)N12	.	-25	.	.	.	.
COC(=O)[C@@H]1[C@@H](CO)[C@@H]2Cn3c(ccc(-c4ccccc4)c3=O)[C@H]1N2CC1CCOCC1	.	11	.	.	.	.
COc1ccc2c(c1)C(NC(C)=O)CCc1cc(OC)c(OC)c(OC)c1-2 (stereo not given)	-8	84*	16	5	13	8
N#Cc1cn(C2OC(CO)C(O)C2O)c2ncnc(N)c12 (stereo not given)	85*	96*	-5	-1	-1	-12
C=C1C(=O)O[C@H]2[C@H]1[C@H](OC(=O)CC(=O)O[C@@H]1C[C@@H](C)[C@@H]3C=CC(=O)[C@@]3(C)[C@H]3OC(=O)C(=C)[C@H]13)C[C@@H](C)[C@H]1C=CC(=O)[C@]12C	-52	68*	2	?	-4	5
COc1ccc(-c2ccc([C@H]3[C@H](CO)N4CCCCN(C(=O)Cc5ccccc5)C[C@@H]34)cc2)cc1	.	-28	.	.	.	.
Clc1ccc(COC(Cn2ccnc2)c2ccc(Cl)cc2Cl)cc1 (stereo not given)	-3	4	9	74*!	83*	-1
COC(=O)C1=C(c2ccc(OCc3ccccc3)cc2)C[C@@H]2CC[C@H]1N2C(=O)NCc1ccc(C(C)(C)C)cc1	-35	86*	.	.	.	-6
O=C(Cc1ccccn1)N1CC2(C1)[C@H](c1ccccc1)[C@@H](CO)N2Cc1ccccn1	.	8	.	.	.	.
C=C1C(=O)OC2C1CCC(C)C1(O)C=CC(=O)C21C (stereo not given)	.	.	4	3	-3	21
Cc1ccc(N2C(=O)NC(=O)C(CCc3ccccn3)(Cc3ccc(F)cc3)C2=O)cc1 (stereo not given)	58*	5	-9	7	7	-1
CCC(C)(C)n1nnnc1C(c1cccs1)N1CC=C(c2ccc(F)cc2)CC1 (stereo not given)	96*	.	7	7	-4	-5
CCN1/C(=C/C=C/C2=[N+](CC)c3ccccc3C2(C)C)C(C)(C)c2ccccc21	36	106*	.	.	.	-8
O=C(O)C[C@@H]1CC[C@H]2NC[C@H](O)COC[C@@H]2O1	-11[16.7 µM]	-12	.	.	.	.
COc1cc2c(ccc3c4cc(OC)c(OC)cc4c[n+](C)c23)cc1O	5	75*	6	-1	-31	1
Cc1ccccc1-[n+]1c(-c2ccccc2)cc(-c2ccccc2)cc1-c1ccccc1	68*	95*	2	2	6	21
O=C(Cc1ccncc1)N1CCCCN2[C@@H](CO)[C@@H](c3ccc(C#CC4(O)CCCC4)cc3)[C@@H]2C1	.	13	.	.	.	.
O=C1NC(=O)N(Cc2ccco2)C(=O)/C1=C/C=C/c1ccco1	-466	14	16	-2	1	36*
